Consider 33 molecules from ChEMBL document CHEMBL4396895, “Identification and Optimization of Novel Cathepsin C Inhibitors Derived from EGFR Inhibitors” (J Med Chem, 2019).

Series [1] addresses T1, Dipeptidyl peptidase 1 (Homo sapiens, UniProt P53634). Description: Inhibition of CatL-activated recombinant human C-terminal His10-tagged cathepsin C (25 to 463 residues) expressed in mouse myeloma cells using Gly-Phe-AFC as substrate preincubated for 3 hrs followed by substrate addition and measured after 60 mins. Type of series: cell-free. An outline of the steps: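 Activated rhCatC was diluted to 4.4 nM in 25 mM MES, 50 mM NaCl, 5 mM DTT, 0.01% Triton X-100, pH 6.0. It was preincubated with compound (added in 10% DMSO) for 3 h at RT. Gly-Phe-AFC was then added to 100 μM final and read as fluorescence after 60 min. IC50 came from a sigmoidal nonlinear fit; values are means of at least two experiments.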

Series [2] addresses T1, Dipeptidyl peptidase 1. Description: Inhibition of cathepsin C (unknown origin). An outline of the steps:
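Enzyme preincubated with compound 3 h at RT. Gly-Phe-AFC added (100 μM final) and product fluorescence read after 60 min. IC50 from sigmoidal nonlinear regression, mean of at least two experiments.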

Series [3] can be described thus: Intrinsic clearance in human liver microsomes assessed per mg protein measured after 60 mins in presence of NADPH by LC-MS/MS analysis. The class given is ADME, Microsome. Conditions: read-out: CLH. Background: Liver microsomes are vesicles of endoplasmic reticulum, rich in cytochrome P450 enzymes.
Series [4] is described as follows: Intrinsic clearance in rat liver microsomes assessed per mg protein measured after 60 mins in presence of NADPH by LC-MS/MS analysis. Type of series: ADME, Microsome. Conditions: read-out: CLH.
For series [5], the target named is T1, Dipeptidyl peptidase 1. Description: Inhibition of cathepsin C in human THP1 cells using H-Gly-Phe-AFC as substrate preincubated for 4 hrs followed by substrate addition and measured after 60 mins. Type of series: cell-based. An outline of the steps: (§1)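 THP1 or U937 cells, grown in RPMI 1640 with 10% FBS, were seeded at 1.0 × 10^6/mL. They were preincubated with threefold serial dilutions of compound for 4 h at 37 °C. H-Gly-Phe-AFC was then added from a 100 μM solution and fluorescence was read after 60 min at 37 °C. Values are means of at least two experiments.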

Series [6] can be described thus: Intrinsic clearance in mouse liver microsomes assessed per mg protein measured after 60 mins in presence of NADPH by LC-MS/MS analysis. The class given is ADME, Microsome. Conditions: read-out: CLH.
Series [7] deals with T1, Dipeptidyl peptidase 1. The series is described as follows: Inhibition of cathepsin C in human U937 cells using H-Gly-Phe-AFC as substrate preincubated for 4 hrs followed by substrate addition and measured after 60 mins. Type of series: cell-based. An outline of the steps: as §1
Series [8] deals with Epidermal growth factor receptor (Homo sapiens, UniProt P00533). Description: Inhibition of EGFR (unknown origin) up to 10 uM using biotin-labelled peptide as substrate preincubated for 2 hrs followed by substrate addition and measured after 30 mins by HTRF FRET assay. An outline of the steps:
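EGFR WT was used at 0.1 nM final in 50 mM HEPES pH 7.0, 0.02% NaN3, 0.01% BSA, 0.1 mM orthovanadate, 10 mM MgCl2, 2.5 mM DTT, 6.25 nM SEB. It was preincubated with compound for 2 h. Biotin-peptide (1.4 μM) and ATP (20 μM) were then added for 30 min at RT. Read-out was HTRF/TR-FRET (Ex 320, Em 615/665 nm) with a sigmoidal curve fit.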

Calls of active or inactive are those of the source. The rule behind the calls is not given here.

What is called IC50 is the midpoint of a concentration-inhibition curve. Turning to `C=CC(=O)Nc1cccc(Oc2nc(Nc3ccc(N4CCN(C)CC4)cc3OC)ccc2N2CCCCC2)c1`, the IC50 in series [1] stood at 221 nM.

Consider `C=CC(=O)Nc1cccc(Oc2nc(Nc3ccc(N4CCOCC4)cc3)ccc2Cl)c1`, for which the IC50 in series [1] was greater than 10000 nM.

Regarding `C=CC(=O)Nc1cc(Nc2nccc(-c3cn(C)c4ccccc34)n2)c(OC)cc1N(C)CCN(C)C` [OSIMERTINIB], in series [2], half-maximal inhibition (IC50) was put at 32900 nM.

`C=CC(=O)Nc1cccc(Oc2nc(Nc3cccc(CN)c3)ccc2Cl)c1`: the half-inhibitory concentration (IC50) in series [1] is 2150 nM.

In the case of `C=CC(=O)Nc1cc(Oc2nc(Nc3ccc(N4CCN(C(C)=O)CC4)cc3OC)ccc2N2CCCCC2)ccc1C`, in series [1], the IC50 worked out at 135 nM.

For the molecule `C=CC(=O)Nc1cccc(Oc2nc(Nc3ccc(N4CCN(C)CC4)cc3OC)ccc2C#N)c1`, in series [1], the concentration for half-maximal inhibition (IC50) turned out to be 835 nM.

Consider `C=CC(=O)Nc1cccc(Oc2nc(Nc3ccc(N4CCN(C)CC4)cc3OC)ccc2N(C)C)c1`, for which the IC50 in series [1] is 1520 nM.

With `C=CC(=O)Nc1cc(Oc2nc(Nc3ccc(N4CCN(C)CC4)cc3OC)ccc2N2CCCCC2)ccc1C(F)(F)F`, the microsomal CLint was determined as 5.2 µL/min/mg in series [3], 15.1 µL/min/mg in series [4] and 15.4 µL/min/mg in series [6]. For the same molecule, the IC50 in series [5] stood at 1.8 nM; in series [1] it was 2.3 nM; in series [7], 2.4 nM.

`C=CC(=O)Nc1cccc(Oc2nc(Nc3ccc(N4CCN(C)CC4)cc3OC)ncc2Cl)c1`: the half-maximal inhibitory concentration (IC50) in series [2] and in series [1] was 2100 nM throughout.

`CN(C)C/C=C/C(=O)Nc1cc2c(Nc3ccc(F)c(Cl)c3)ncnc2cc1O[C@H]1CCOC1` [AFATINIB] returned a concentration for half-maximal inhibition (IC50) in series [2] greater than 10000 nM.

As to `C#Cc1ccc(Nc2ccc(N3CCN(C)CC3)cc2OC)nc1Oc1cccc(NC(=O)C=C)c1`, the IC50 in series [1] stood at 392 nM.

For `C=CC(=O)Nc1cccc(Oc2nc(Nc3ccc(N4CCN(C)CC4)cc3OC)ccc2N2CCCC2)c1`, the IC50 in series [1] was 175 nM.

As to `C=CC(=O)Nc1cc(Oc2nc(Nc3ccc(N4CCC(N(C)C)CC4)cc3OC)ccc2N2CCCCC2)ccc1C`, the microsomal CLint in series [3] is 2.5 µL/min/mg; in series [4], 4.1 µL/min/mg; in series [6], 4 µL/min/mg. Also, the IC50 in series [5] was found to be 1 nM; in series [1], 15.6 nM; in series [7], 2.2 nM.

Turning to `C=CC(=O)Nc1cccc(Oc2cccc(Nc3ccc(N4CCN(C)CC4)cc3OC)n2)c1`, in series [1], the half-inhibitory concentration (IC50) was found to be 785 nM.

`C=CC(=O)Nc1cc2c(Nc3ccc(F)c(Cl)c3)ncnc2cc1OCCCN1CCOCC1` [CANERTINIB] yielded an IC50 in series [2] of 2700 nM.

As for `C=CC(=O)Nc1cccc(Oc2nc(Nc3ccc(N4CCN(C)CC4)cc3OC)ccc2C(F)(F)F)c1`, in series [1], the IC50 turned out to be 1610 nM.

Take `C=CC(=O)Nc1cc(Oc2nc(Nc3ccc(N4CCN(C)CC4)cc3OC)ccc2N2CCCC2)ccc1C(F)(F)F`: the microsomal CLint in series [3] is 3.9 µL/min/mg; in series [4] it was 11 µL/min/mg; in series [6], 866 µL/min/mg. Besides, the results for the IC50 in series [5], in series [1] and in series [7] were 6.7 nM, 4 nM and 11.5 nM, respectively. The inhibition entry in series [8] was “inactive”.

With `C=CC(=O)Nc1cc(Oc2nc(Nc3ccc(N4CCN(C)CC4)nc3OC)ccc2N2CCCCC2)ccc1C`, the microsomal CLint in series [3] was determined as 6 µL/min/mg; in series [4] it was 13 µL/min/mg; in series [6] it was 22 µL/min/mg. In addition, the IC50 is 6.5 nM in series [5], 28.6 nM in series [1] and 10 nM in series [7].

As for `C=CC(=O)Nc1cccc(Oc2nc(Nc3ccc(N4CCN(C)CC4)cc3)ccc2Cl)c1`, the IC50 in series [1] came out at 483 nM.

`C=CC(=O)Nc1cc(Oc2nc(Nc3ccc(N4CCN(C)CC4)cc3OC)ccc2N2CCCC2)ccc1OC`: the IC50 in series [5] was 21.3 nM; in series [1], 140 nM; in series [7] it was 70 nM.

In the case of `C=CC(=O)Nc1cccc(Oc2nc(Nc3ccc(N4CCN(C)CC4)cc3OC)ccc2N2CCCCCC2)c1`, the IC50 in series [1] was 271 nM.

Consider `C=CC(=O)Nc1cccc(Oc2nc(Nc3ccc(N4CCN(CC5CC5)CC4)cc3)ccc2Cl)c1`, for which, in series [1], the 50% inhibitory concentration (IC50) was 783 nM.

Consider `C=CC(=O)Nc1cccc(Oc2nc(Nc3ccc(N4CCNCC4)cc3)ccc2Cl)c1`, for which the IC50 in series [1] stood at 499 nM.

On to `C=CC(=O)Nc1cccc(Oc2nc(Nc3ccc(N4CCN(C)CC4)cc3OC)ccc2N2CCCC2)c1C`, for which the IC50 in series [1] was greater than 10000 nM.

Consider `C=CC(=O)Nc1cccc(Oc2nc(Nc3ccc(N4CCN(CC5CCCC5)CC4)cc3)ccc2Cl)c1`, for which the IC50 in series [1] was greater than 10000 nM.

Take `C=CC(=O)Nc1ccc(C)c(Oc2nc(Nc3ccc(N4CCN(C)CC4)cc3OC)ccc2N2CCCC2)c1`: the IC50 in series [1] was determined as 505 nM.

Regarding `C=CC(=O)Nc1cc(Oc2nc(Nc3ccc(N4CCN(C)CC4)cc3)ccc2N2CCCCC2)ccc1C`, the microsomal CLint in series [3] was 2.9 µL/min/mg; in series [4] it was 15 µL/min/mg. Besides, the IC50 in series [5] was found to be 2.7 nM; in series [1], 17.6 nM; in series [7], 5.8 nM. For the same molecule, in series [8], the inhibition result is “inactive”.

As to `C=CC(=O)Nc1cc(Oc2nc(Nc3ccc(N4CCN(C)CC4)cc3OC)ccc2N2CCN(C)CC2)ccc1C`, the microsomal CLint in series [3] stood at 3.7 µL/min/mg; in series [4] it was 2 µL/min/mg; in series [6], 3 µL/min/mg. Besides, the IC50 is 2.8 nM in series [5], 46.5 nM in series [1] and 4.7 nM in series [7].

Turning to `C=CC(=O)Nc1cc(Oc2nc(Nc3ccc(N4CCC(N(C)C)CC4)cn3)ccc2N2CCCCC2)ccc1C`, the half-inhibitory concentration (IC50) in series [1] worked out at 307 nM.

As to `C=CC(=O)Nc1cc(Oc2nc(Nc3ccc(N4CCN(C)CC4)cc3OC)ccc2-c2ccccc2)ccc1C`, the IC50 in series [1] came to 154 nM. Moreover, the inhibition entry in series [8] was “inactive”.

With `C=CC(=O)Nc1cc(Oc2nc(Nc3ccc(N4CCN(C)CC4)cc3OC)ccc2N2CCCC(O)C2)ccc1C` (racemic), the results for the microsomal CLint in series [3], in series [4] and in series [6] were 4.9 µL/min/mg, 9 µL/min/mg and 6 µL/min/mg, respectively. Moreover, the IC50 in series [5] worked out at 4.9 nM; in series [1] it was 34.1 nM; in series [7], 7.4 nM. Also, in series [8], the inhibition result is “inactive”.

As to `C=CC(=O)Nc1cc(Oc2nc(Nc3ccc(N4CCN(C)CC4)cc3OC)ccc2N2CCC(O)C2)ccc1C` (racemic), the IC50 in series [5] was 28.4 nM; in series [1], 32.3 nM; in series [7], 49.4 nM.

For `C=CC(=O)Nc1cccc(Oc2nc(Nc3ccc(CCN)cc3)ccc2Cl)c1`, the IC50 in series [1] came out at 2050 nM.
